Source: ChEMBL document CHEMBL1126698, “Synthesis and amnesia-reversal activity of a series of 7- and 5-membered 3-acylamino lactams” (1993)

Tests used:
Assay type in all cases: functional
[1] = tested on: Mus musculus; assay: Amnesia-reversal activity in ECS-induced amnesia model of mice at 1 mg/kg i.p.; settings: route intraperitoneal
How it was run: (§1)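 Male CD1 mice (24–28 g), step-through passive avoidance. Amnesia induced by ECS through auricular electrodes (20 mA, 0.6 ms pulses, 0.5 s, 50 Hz) immediately after the acquisition trial. Compound given ip 30 min before acquisition, at doses equimolar to 1 or 10 mg/kg Piracetam. Retention latency capped at 300 s. AA = CI(treated)/CI(sham) × 100, with CI derived from Mann-Whitney U versus amnesic controls.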

[2] = tested on: Mus musculus; assay: Amnesia-reversal activity (AA) evaluated in ECS-induced amnesia model of mice at a dose of 100 mg/kg
How it was run: (§2)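 Male CD1 mice (24–28 g), step-through passive avoidance, retention end point 300 s. ECS via auricular electrodes (20 mA, 0.6 ms pulses, 0.5 s, 50 Hz) immediately after the acquisition trial. Compounds given ip 30 min before acquisition at doses equimolar to 1, 10 (and 100 for references) mg/kg Piracetam. Retention latency vs control by Mann-Whitney U. AA = CI treated/CI sham ×100.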

[3] = tested on: Mus musculus; assay: Amnesia-reversal activity in ECS-induced amnesia model of mice at 10 mg/kg i.p.; settings: route intraperitoneal; how it was run: as §1
[4] = tested on: Mus musculus; assay: Amnesia-reversal activity in scopolamine-induced amnesia model of mice at 1 mg/kg i.p.; settings: route intraperitoneal
How it was run: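 Step-through passive avoidance in male CD1 mice (24–28 g). Scopolamine hydrobromide 1.5 mg/kg sc given 15 min before the acquisition trial. Test substance given ip 30 min before acquisition at a dose equimolar to 1 mg/kg Piracetam. Retention latency end point 300 s. AA is the treated-to-sham ratio of confrontation indices (×100), each index computed from Mann-Whitney U against the scopolamine-only group.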

[5] = tested on: Mus musculus; assay: Amnesia-reversal activity evaluated in ECS-induced amnesia model of mice at a dose of 1 mg/kg; how it was run: as §2
[6] = tested on: Mus musculus; assay: Amnesia-reversal activity evaluated in scopolamine-induced amnesia model of mice at a dose of 1 mg/kg
How it was run: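 Male CD1 mice (24–28 g), step-through passive avoidance, retention end point 300 s. Scopolamine hydrobromide 1.5 mg/kg sc 15 min before acquisition. Compounds given ip 30 min before acquisition at a dose equimolar to 1 mg/kg Piracetam. Retention latency vs control by Mann-Whitney U. AA = CI treated/CI sham ×100.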

[7] = tested on: Mus musculus; assay: Amnesia-reversal activity evaluated in ECS-induced amnesia model of mice at a dose of 10 mg/kg; how it was run: as §2

Row | Structure (SMILES) | AA [1] | AA [2] | AA [3] | AA [4] | AA [5] | AA [6] | AA [7]
1 | COc1ccc(C(=O)N2CCCC2=O)cc1 [ANIRACETAM] | 29 | 83 | 0 | 18 |  |  | 
2 | CC(=O)NC1CCCCNC1=O (stereo not drawn) | 7 |  | 14 | 39 |  |  | 
3 | N[C@H]1CCNC1=O |  |  |  |  | 24 | 0 | 0
4 | O=CN[C@H]1CCCCN(CCO)C1=O | 46 |  | 61 | 7 |  |  | 
5 | O=CCN1CCCC[C@H](NC(=O)CCCc2ccccc2)C1=O |  |  |  |  | 0 | 26 | 25
6 | NC(=O)CN1CC(O)CC1=O (stereo not drawn) [OXIRACETAM] | 31 | 57 | 8 | 0 |  |  | 
7 | NC(=O)CN1CCCC1=O [PIRACETAM] | 0 | 39 | 0 |  |  |  | 
8 | O=C(CCCc1ccccc1)N[C@H]1CCCCN(CCO)C1=O | 7 |  | 20 | 12 |  |  | 
9 | O=C(CCCc1ccccc1)NC1CCCCNC1=O (stereo not drawn) | 0 |  | 0 | 5 |  |  | 
10 | NC(=O)CN1CCCC[C@H](NC(=O)CCCc2ccccc2)C1=O | 0 |  | 0 | 0 |  |  | 
11 | O=C(N[C@@H]1CCCCNC1=O)c1cccc(C(F)(F)F)c1 | 21 |  | 0 | 15 |  |  | 
12 | N[C@H]1CCCCNC1=O |  |  |  |  | 37 | 47 | 26
13 | COC(=O)CN1CCCC[C@H](NC(=O)CCCc2ccccc2)C1=O |  |  |  |  | 0 | 0 | 0
14 | COc1cc(C(=O)NC2CCCCNC2=O)cc(OC)c1OC (stereo not drawn) | 31 |  | 42 | 0 |  |  | 
15 | O=C1NCCCCC1NC(=O)[C@@H]1CCCN1C(=O)OCc1ccccc1 (stereo partly drawn) | 0 |  |  | 27 |  |  | 
16 | COc1ccc(C(=O)NC2CCCCNC2=O)cc1 (stereo not drawn) | 37 |  | 37 | 0 |  |  | 
17 | O=C(NC1CCNC1=O)c1cccc(C(F)(F)F)c1 (stereo not drawn) | 51 |  | 58 | 0 |  |  | 
18 | O=C(CN1CCCC1=O)NC1CCCCNC1=O (stereo not drawn) | 10 |  | 0 | 21 |  |  | 
19 | O=CNC1CCCCNC1=O (stereo not drawn) | 71 |  | 55 | 49 |  |  | 
20 | COC(=O)CN1CCCC[C@H](NC=O)C1=O | 0 |  | 9 | 0 |  |  | 
21 | O=CNC1CCNC1=O (stereo not drawn) |  |  |  |  | 53 | 0 | 9
22 | O=C(NC1CCCCNC1=O)c1cccc(C(F)(F)F)c1 (stereo not drawn) | 18 |  | 17 | 65 |  |  | 
23 | N[C@@H]1CCCCNC1=O |  |  |  |  | 0 | 44 | 25
24 | NC(=O)CN1CCCC[C@H](NC=O)C1=O | 55 |  | 9 | 0 |  |  | 
